The series in a line: Toxicity liver stage against HepG2, at 10uM. In kind it is cell-based. Also noted: test concentration 10 uM, cell line HepG2-A16-CD81EGFP. Conditions: human, HepG2-A16-CD81EGFP cells; read-out: INHIBITION
In short, it runs like this:
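Uninfected HepG2-A16-CD81EGFP cells, 3 × 10^3 per well, 1536-well, plated on prespotted compound at 10 μM final, parasite-free screening media added to match infected plates; puromycin 10 μM positive, DMSO 0.5% negative; run in parallel with 48 h PbLuc assay at 37 °C, 5% CO2; viability by CellTiter-Glo luminescence, normalized to controls.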
As to `COc1ccc(CNC2(Cc3cc(CC(C)C)on3)COC2)cc1`, the cytotoxicity at 10 µM amounted to 4.71%.

With `CCN(CC)CCNC(=O)CCc1c(C)nn(-c2ccccc2Cl)c1C`, the cytotoxicity at 10 µM was -0.61%.

As to `COCC(=O)N1CC2=CC(C)(C)COc3ccc(OC)c(c32)C1`, the cytotoxicity at 10 µM was -2.59%.

Take `CC(C)[C@H](NC(=O)NC1CCS(=O)(=O)C1)C(=O)NCc1ccccc1` (stereo partly specified): the cytotoxicity at 10 µM turned out to be 7.39%.

On to `COc1c[nH]c(C(=O)N2CCN(c3ccccc3)CC2)cc1=O`, for which the cytotoxicity at 10 µM stood at 0.0868%.

Turning to `O=C(Nc1cccnc1-n1cc(Cl)cn1)C1CCCC1`, the cytotoxicity at 10 µM is -43.3%.

Consider `O=C1CSC(c2cccnc2)c2c(n(C3CCOCC3)[nH]c2=O)N1` (stereo unspecified), for which the cytotoxicity at 10 µM is -7.95%.

As to `CN(C(=O)Cn1nc(-c2ccccc2Cl)ccc1=O)C1CCS(=O)(=O)C1` (stereo unspecified), the cytotoxicity at 10 µM was found to be 1.96%.

For the compound `C=Cn1ncc(CN2CCC(c3ncc(Cl)cc3S(C)(=O)=O)CC2)c1C`, the cytotoxicity at 10 µM stood at 6.29%.

Turning to `Cc1nn(C)c(C)c1-c1ccc(=O)n(C(C)C(=O)NC2CCCCC2)n1` (stereo unspecified), the cytotoxicity at 10 µM is 1.94%.

Regarding `Cc1cc(-c2cnc(N3CCN(C)CC3)nc2C(C)C)on1`, the cytotoxicity at 10 µM was -5.97%.

In the case of `CS(=O)(=O)N1CC2(CCN(CC3CCCCC3)C2)Cc2ccccc21` (stereo unspecified), the cytotoxicity at 10 µM came to 23.3%.

`O=C(c1cscn1)N1CCC2(COc3ncccc3S(=O)(=O)N2)C1` (stereo unspecified): the cytotoxicity at 10 µM amounted to 7.22%.

Regarding `CCN(CC)C(=O)c1cnc(Sc2nccn2C)c(Cl)c1`, the cytotoxicity at 10 µM was -61.1%.

As for `Cn1nc(C(=O)NCc2ccc(OC3CCCCC3)nc2)ccc1=O`, the cytotoxicity at 10 µM amounted to 21.3%.

As to `Cc1ccc(C(=O)NC2CCN(S(C)(=O)=O)CC2)c(=O)[nH]1`, the cytotoxicity at 10 µM came to 15.7%.

For the compound `Cc1nc(C2NC3(CCCC3)C(=O)N2CC2CC2)cs1` (stereo unspecified), the cytotoxicity at 10 µM is -6.09%.

As for `CCc1nc(CN(C)CC(=O)OC(C)(C)C)cs1`, the cytotoxicity at 10 µM was found to be 3.91%.

In the case of `Cc1ccccc1-n1cnnc1SCC1CCCCO1` (stereo unspecified), the cytotoxicity at 10 µM amounted to 11.8%.

On to `CCn1ccnc1CN1CCC(N(Cc2ncc(C)o2)C(C)=O)C1` (stereo unspecified), for which the cytotoxicity at 10 µM was 11.5%.

On to `CN(C)C(=O)c1ccccc1NCCCOc1cccc(C#N)c1`, for which the cytotoxicity at 10 µM came out at 4.52%.

For the compound `COCc1nc(C(=O)N2CCN(c3nccc(OC)n3)CC2)cs1`, the cytotoxicity at 10 µM was -7.68%.

As for `CCc1nnc2n1CCN(Cc1csc(-c3ccccc3)n1)C2`, the cytotoxicity at 10 µM is -6.29%.

For `CCN(C(=O)Cc1ccc(NC(=O)NC2CC2)cc1)c1ccccc1`, the cytotoxicity at 10 µM is 7.84%.

Take `CCOc1ccc(C2CCCN2Cc2nnnn2C2CC2)cc1` (stereo unspecified): the cytotoxicity at 10 µM stood at 6.26%.

Regarding `COCCOCC(=O)NC(C#N)c1c(F)cccc1Cl` (stereo unspecified), the cytotoxicity at 10 µM is 19.6%.

Consider `FC(F)CN1CCC(NCc2ccc(-n3cccn3)nc2)CC1`, for which the cytotoxicity at 10 µM turned out to be 10.6%.

Regarding `Cc1nc(CNC2CCN(Cc3ccccc3)C2)sc1C` (stereo unspecified), the cytotoxicity at 10 µM is 2.86%.

Regarding `O=C(CN(CC1CCC1)CC(F)(F)F)N1CCCC1`, the cytotoxicity at 10 µM was found to be 1.84%.

`Cc1cc(C)cc(OCCC(=O)NC2CC(=O)N(C)C2)c1` (stereo unspecified): the cytotoxicity at 10 µM was -1.68%.

On to `CCS(=O)(=O)CC(=O)NC(C)c1ccc(F)cc1F` (stereo unspecified), for which the cytotoxicity at 10 µM amounted to 1.73%.

Take `O=C(CCOc1ccccc1F)N1CCOCC1`: the cytotoxicity at 10 µM was -4.4%.

As for `Cc1ccc(NC(=O)CSCc2cccnc2)nc1`, the cytotoxicity at 10 µM is -46.4%.

As for `c1ccc(-c2noc(C3CCN(CCCn4cncn4)CC3)n2)cc1`, the cytotoxicity at 10 µM is -14.3%.

As for `CCOCc1ccccc1NC(=O)NC1CCN(c2ncccn2)CC1`, the cytotoxicity at 10 µM was -4.78%.

In the case of `Cn1cc(NC(=O)c2ccccn2)cc(Cl)c1=O`, the cytotoxicity at 10 µM came to 7.7%.

For the compound `Cn1cc(-c2csc(N3CCN(C(=O)OC(C)(C)C)CC3)n2)cn1`, the cytotoxicity at 10 µM stood at 23.2%.

Consider `CCc1nc(CC(=O)NCC(Cc2ccc(F)cc2)C(N)=O)cs1` (stereo unspecified), for which the cytotoxicity at 10 µM was -0.86%.

As to `Cc1csc(CN2C[C@@H]3CN(CC4CCOCC4)CCO[C@@H]3C2)n1`, the cytotoxicity at 10 µM is -109%.

In the case of `Cc1cccc(COC[C@@]23CCC[C@@H]2CN(C(=O)Cc2ccco2)C3)n1`, the cytotoxicity at 10 µM is -109%.

Take `COc1cc(C(C)=O)ccc1OC12CCCN(CC1)C2` (stereo unspecified): the cytotoxicity at 10 µM was found to be 10.2%.

For the compound `COCCC(=O)N1CCCCC1c1ccc(F)cc1` (stereo unspecified), the cytotoxicity at 10 µM was -41.3%.

In the case of `Cn1ccnc1C(=O)N1CCCC(Cn2cc(CO)nn2)C1` (stereo unspecified), the cytotoxicity at 10 µM was -1.88%.

For `CCc1cc(NCCNC(C)=O)nc(N2CCCC2)n1`, the cytotoxicity at 10 µM was -6.77%.

In the case of `C1=CCN(c2nc(CC3CC3)nc3c2CCN(C2CCOCC2)CC3)C1`, the cytotoxicity at 10 µM was 0.0776%.

On to `CSc1cccc(CN2CCC(CCC(=O)Nc3ccccc3)CC2)c1`, for which the cytotoxicity at 10 µM was -2.48%.

As to `Cc1nc(N2CCC3(CCCNC3=O)C2)nc2c1CCCC2` (stereo unspecified), the cytotoxicity at 10 µM was -4.97%.

Turning to `COCCCNc1ncnc2c1CCN(C(=O)CC1C=CCC1)CC2` (stereo unspecified), the cytotoxicity at 10 µM worked out at 5.97%.

As to `COc1ccc([C@@H]2C[C@H](NC(C)=O)C[C@H](CCc3ccccc3)O2)cn1`, the cytotoxicity at 10 µM is -3.13%.

As to `Cc1noc(C)c1CN1CCCC1c1nc(-c2ccccc2)no1` (stereo unspecified), the cytotoxicity at 10 µM was -39.2%.

As for `CC(C)N1CCCCC1CCn1cnc2cc(C(F)(F)F)ccc2c1=O` (stereo unspecified), the cytotoxicity at 10 µM was -5.98%.

`CNc1cc(C(=O)N(C)Cc2cc(-c3cccs3)n[nH]2)ccn1`: the cytotoxicity at 10 µM was -9.22%.

With `CCOc1ccc(C(C)Nc2ncnc3c2CCNC3)cc1OCC` (stereo unspecified), the cytotoxicity at 10 µM is -8.81%.

In the case of `CCCc1cc(N2CCC(NC3CCS(=O)(=O)C3)CC2)nc(C)n1` (stereo unspecified), the cytotoxicity at 10 µM was -6.65%.

On to `Cc1ccc(CN2CCN(C3CCSCC3)CC2CCO)o1` (stereo unspecified), for which the cytotoxicity at 10 µM is -3.96%.

Regarding `COc1cc(C)sc1C(=O)N1CCCCC1c1ccccn1` (stereo unspecified), the cytotoxicity at 10 µM is 0.864%.

Turning to `COc1cc(-c2cccc3c2OC(CN)C3)cc(OC)c1OC` (stereo unspecified), the cytotoxicity at 10 µM was -42.6%.

As for `N#Cc1cccc(NC2CC(=O)N(C3Cc4ccccc4C3)C2)n1` (stereo unspecified), the cytotoxicity at 10 µM was -141%.

With `Cc1nc(CC(=O)N(C)C2CCCN(CCc3ccccc3)C2)cs1` (stereo unspecified), the cytotoxicity at 10 µM was determined as 3.13%.

In the case of `CNC(=O)[C@@H]1C[C@H](N)CN1S(=O)(=O)c1cc(Cl)cc(Cl)c1O`, the cytotoxicity at 10 µM came out at 1.68%.

As for `Cn1ccnc1C1CCCN(C(=O)c2cc(F)cc(F)c2)C1` (stereo unspecified), the cytotoxicity at 10 µM worked out at 18.4%.

`CN1C[C@@H](NC(=O)c2cc(F)cc(F)c2)C[C@H]1C(=O)NCc1ncc[nH]1`: the cytotoxicity at 10 µM was -6.25%.

Turning to `CCOc1cc(CN2CCCC2)ccc1Oc1cccc(C#N)n1`, the cytotoxicity at 10 µM was -1.83%.

Regarding `COCCc1noc(CN(C)c2nc(C)cc(C)n2)n1`, the cytotoxicity at 10 µM amounted to 0.801%.

As to `CCN(CC)S(=O)(=O)N1CCC(c2nccn2Cc2ccccn2)CC1`, the cytotoxicity at 10 µM came out at 0.136%.

For the compound `CN1C[C@H]2CNC[C@@]2(C(=O)N2CCN(c3ncccc3C#N)CC2)C1`, the cytotoxicity at 10 µM stood at 2.12%.

On to `Cc1cnn(CC2CCCN2c2ncnc3ccsc23)c1` (stereo unspecified), for which the cytotoxicity at 10 µM came out at 13.6%.

In the case of `Cc1nc(C)n(CC2CCCN(Cc3ccccc3C#N)C2)n1` (stereo unspecified), the cytotoxicity at 10 µM was -16.4%.

As for `CC(C)(C)c1nc(CC(=O)N2CCCC(n3cncn3)C2)cs1` (stereo unspecified), the cytotoxicity at 10 µM is -11.2%.

For `CC(=O)N1CCN(C(=O)NCc2cccnc2OC(C)C)CC1`, the cytotoxicity at 10 µM was -17.5%.

In the case of `CCOc1ccc(C#N)cc1NCC(=O)NC(=O)Nc1ccccc1`, the cytotoxicity at 10 µM was -11.8%.

For the compound `CCc1ccc(C(N)c2cccc(S(C)(=O)=O)c2)cc1` (stereo unspecified), the cytotoxicity at 10 µM was -10.9%.

As to `Cc1ccc(CCC(=O)N2CCCC(c3cc(C(N)=O)[nH]n3)C2)cc1` (stereo unspecified), the cytotoxicity at 10 µM was -4.33%.

Take `Cc1nccn1-c1cc(CNC(=O)CCNC(=O)C2CCCC2)ccn1`: the cytotoxicity at 10 µM was -2.06%.

In the case of `COc1cccc(OCCNC(=O)CN2CCN(C)CC2C)c1` (stereo unspecified), the cytotoxicity at 10 µM is -2.5%.

For `CC(c1nc(C2CC2)no1)N1CCN(CCOCC(F)(F)F)CC1` (stereo unspecified), the cytotoxicity at 10 µM was -8.6%.

Regarding `COCCNC(=O)C1(c2ccccc2C)CCOCC1`, the cytotoxicity at 10 µM is -9.04%.

For the compound `Cc1nc(-c2ccsc2)ccc1C(=O)NCCN1CCOCC1`, the cytotoxicity at 10 µM is -10.2%.

`CCn1ccnc1CN1CCN(Cc2ccc(C#N)cc2)CC1`: the cytotoxicity at 10 µM is -9.62%.

Turning to `CC(C)c1nc2n(n1)CC(NCc1nnnn1C1CC1)CC2` (stereo unspecified), the cytotoxicity at 10 µM is -1.4%.

`CC(NC(=O)COc1ccc(F)cc1)c1nnc2n1CCCCC2` (stereo unspecified): the cytotoxicity at 10 µM is -8.99%.

With `CCc1n[nH]c(C2CN(CCc3cccs3)CCO2)n1` (stereo unspecified), the cytotoxicity at 10 µM was found to be 3.83%.

Consider `CCC(CN1CCCCC1)NC(=O)C1(c2ccc(F)cc2)CC1` (stereo unspecified), for which the cytotoxicity at 10 µM came to 1.69%.

Consider `COc1cccc(CN2CCC(c3cc(O)nc(C)n3)C2)c1` (stereo unspecified), for which the cytotoxicity at 10 µM was -0.542%.

For `c1cc(CN2CCO[C@H]3[C@H](OCCN4CCCC4)CC[C@@H]32)co1`, the cytotoxicity at 10 µM turned out to be 6.49%.

With `O=C1C[C@H]2[C@@H](CCN2C(=O)c2ccc[nH]2)N1CCN1CCCC1`, the cytotoxicity at 10 µM is -4.28%.

As to `COCc1n[nH]c2c1CN(Cc1ccccn1)C2`, the cytotoxicity at 10 µM was -102%.

`CN(C)CCN1CCOCC2(CCCN(C(=O)c3cccn3C)C2)C1` (stereo unspecified): the cytotoxicity at 10 µM amounted to 4.87%.

Consider `Cc1nc(C)n(CC2CN(Cc3cccs3)Cc3nccn3C2)n1` (stereo unspecified), for which the cytotoxicity at 10 µM is -133%.

In the case of `Cn1nc(COCC2CC2)c2c1CCN(Cc1cccs1)C2`, the cytotoxicity at 10 µM is -101%.

On to `O=C(Nc1cccnc1)[C@H]1CN(Cc2ccccn2)C[C@H]2OCC[C@@H]12`, for which the cytotoxicity at 10 µM was -107%.

Regarding `FC1(F)CCN(Cc2ccccn2)CC12CCN(c1ncccn1)C2` (stereo unspecified), the cytotoxicity at 10 µM was -95.8%.

Turning to `O=C(NC[C@]12COC[C@H]1CN(Cc1nccs1)C2)c1cscn1`, the cytotoxicity at 10 µM was -1.11%.

On to `COc1cccc(C2c3c(n[nH]c3C)N=C3COC(=O)C32)c1O` (stereo unspecified), for which the cytotoxicity at 10 µM worked out at 65.8%.

Take `Cc1ccc(-n2cccn2)cc1S(=O)(=O)N1C[C@H]2CC[C@@H](C1)N(C)C2`: the cytotoxicity at 10 µM amounted to 1.62%.

For `Cn1nc(C2CCCC2)c(-c2ccc3c(c2)OCO3)c1N`, the cytotoxicity at 10 µM was -51.5%.

The record behind these values is ChEMBL document CHEMBL4513216, “Probing the Open Global Health Chemical Diversity Library for Multistage-Active Starting Points for Next-Generation Antimalarials” (ACS Infect Dis, 2020).
